Ab BasE inh: BasE siderophore enzyme inhibitors, primary screen, biochemical, Acinetobacter baumannii ATCC 17978, fluorescence polarization | purified BasE, fluorescence polarization binding displacement | inhibition, % (concentration not given with the values) | 84,000 compounds, 0.1% hits | AID 485350, 2010; in the data active means inhibition above about 25%, passing the limit was not always enough
KSHV LANA nucl: inhibitors of KSHV LANA-nucleosome binding, primary screen, biochemical, fluorescence polarization, FITC-LANA1-23, chicken nucleosomes; FITC-LANA1-23 / chicken nucleosome fluorescence polarization; hits give low values; z-score (no concentration beside the values); 51,000 compounds, 0.3% hits; AID 720717, 2013;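 active means both repeat wells score below -2 in polarization z-score versus plate sample wells, excluding overly bright wells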
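Assay system: purified chicken nucleosomes with FITC-labelled LANA N-terminal peptide (1-23) / Probe or stimulus: 50 nM FITC-LANA1-23 probe / Compound dosing: pin-transferred compound, 100 nL / Times: compound with peptide–nucleosome mix 10–45 min at room temperature / Technique: fluorescence polarization, 480 nm excitation, 535 nm parallel and perpendicular emission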
Numbers stand for hits; - = inactive; . = no result shown; ! = repeats disagree. The entries come from a sample that favours hits as a whole.

SMILES	Ab BasE inh	KSHV LANA nucl
CN(C)c1ccc(C(=C2C=CC(=[N+](C)C)C=C2)c2ccc(N(C)C)cc2)cc1	-	-4.11!
COc1ccc(OC)c(CNc2nc3ccccc3c3nnc(C)n23)c1	-	.
C[n+]1cccc2ccc(O)cc21	-	-6.72
CC(=O)N/N=C/c1ccccc1	-	-
CNC(=O)C1=C(C)NC(=O)NC1c1ccc(Cl)cc1 (centres undefined)	-	-
COc1ccc(S(=O)(=O)c2ccc(O)cc2)cc1	51.2	-
CCN1C=CC2=C(C#N)C(N)C(C#N)(C#N)C(c3cccs3)C2C1 (centres undefined)	-	-6.35
O=C1C=CC(=O)c2c(Cl)ccc(Cl)c21	79.9	-
COc1ccc(SCC(=O)c2cn(CCC#N)c3ccccc23)cc1	-	.
Cc1cccc(OCc2nnc(SCCN3C(=O)c4ccccc4C3=O)o2)c1	-	.
O=C(c1csc(-c2ccccc2)n1)N(Cc1ccccn1)Cc1ccccn1	.	-1.97
C=CCOc1cccc(C(=O)Nc2ccccc2)c1	-	-
Cn1cnc2c(=O)oc3ccc(S(=O)(=O)NCCc4ccccc4)cc3c21	-	-
CN(C)/C=C1\SC(=S)N(c2ccc(Br)cc2)C1=O	-	-8.95
COc1cccc(N(C)C(=O)/C=C/c2ccc(F)cc2)n1	-	.
Cn1c(=O)n(C)c2cc(/C=C(\C#N)C(N)=C(C#N)C#N)ccc21	-	-
Oc1ccc(Cl)c2cccnc12	-	-
N#CCCn1cc(C(=O)CSc2ccccn2)c2ccccc21	32.3	.
COC(=O)c1cnn(-c2c(Cl)cccc2Cl)c1C=C(C#N)C#N	-	-
C[C@@H](C(=O)OCC(N)=O)N1C(=O)C2CC=CCC2C1=O (some centres undefined)	-	.
C=CCn1c(SC(C#N)Cc2ccccc2)nnc1C1CCCCC1 (centres undefined)	-	.
CC(=O)N/N=C/c1cc(C(C)C)cc(/C=N/NC(C)=O)c1O	-	-3.89
CCCCc1cc(=O)oc2c(CN(C)C)c(O)ccc12	-	-
CC(C)(C)Sc1cc(C(=O)O)sc1C(=O)O	-	-
O=C(CSC1=NNC(c2ccccn2)S1)Nc1cccc(Cl)c1 (centres undefined)	-	-2.13
SMILES	Ab BasE inh	KSHV LANA nucl
C/C(=N\NC(=S)NC1CCCCC1)c1ccc(S(=O)(=O)NCc2ccco2)cc1	-	.
Cc1cc(C(=O)NCC(C)c2ccccc2)n[nH]1 (centres undefined)	-	-2.15
N#CC1=C2SCN(Cc3ccccc3)CN2C(=O)CC1c1cccs1 (centres undefined)	-	-
COc1ccc(N2CC(NC(=O)N(CCO)Cc3ccccc3)CC2=O)cc1 (centres undefined)	-	-
CN(CC1COc2ccccc2O1)C(=O)C1(c2ccccc2)CC1 (centres undefined)	-	.
CCN(CC)CCCC(C)Nc1c2ccc(Cl)cc2nc2ccc(OC)cc12 (centres undefined)	-	-2.32!
COc1ccccc1C(=O)Nc1sccc1C(N)=O	-	.
Cn1cccc1/C=C1/SC(=S)N(c2ccc(C(=O)O)cc2)C1=O	-	-
CN(C)c1ccc(C2=CC=CC(=C3C=CC(=[N+](C)C)C=C3)O2)cc1	-	.
C/C(=N\NC(=O)c1ccc(O)cc1)c1ccc(S(=O)(=O)NCc2ccco2)cc1	28.6	.
COc1ccc(C2CC(=O)c3cnc(NCc4ccccc4)nc3C2)cc1 (centres undefined)	-	-
S=C(NCCN1CCOCC1)c1ccc(Cl)cc1	-	-
COc1cccc(NC(=O)CSc2ncccn2)c1	-	-
Cc1ccc(C)c(NC(=O)CN(C)C(=O)CSc2nnc(-c3ccc(Cl)cc3)o2)c1	-	.
CN(CC1COc2ccccc2O1)C(=O)NC12CC3CC(CC(C3)C1)C2 (centres undefined)	30.4	.
COC(=O)c1cc(-c2cocc2C=C(C#N)C#N)ccc1Cl	-	-4.66
CC(C)c1ccc(C2=CC(=O)C=CC2=O)cc1	-	-
CC(C)CNC(=O)Cc1ccccc1	-	-
Cc1cc(=O)n2nc(N(C)CC(=O)NC3CCCc4ccccc43)sc2n1 (centres undefined)	-	-2.26
CCN(CC)CCSc1nc2ccc(OC)cc2[nH]1	-	-
CC[C@@]1(O)C(=O)OCc2c1cc1n(c2=O)Cc2cc3c(CN(C)C)c(O)ccc3nc2-1	-	-9.04!
CCN(CC)C(=O)NCc1ccccn1	-	-
O=C(Cn1cnnn1)NC1CCCc2ccccc21 (centres undefined)	-	.
Cn1c(SCCCCN2C(=O)c3ccccc3C2=O)nnc1-c1ccccc1	-	.
CC(C)c1ccc(-c2noc(COC(=O)c3ccc(S(=O)(=O)NCCC#N)cc3)n2)cc1	-	.
COc1ccc(S(=O)(=O)NNC(N)=S)cc1	-	-
Oc1ccc(Br)c2cccnc12	56.8	-
CC(CNC(=O)c1cc(C2CC2)[nH]n1)c1ccccc1 (centres undefined)	-	-
N#CCCn1cc(/C=N/O)c(-c2ccc(Br)cc2)n1	-	-

Assay outcomes: PubChem BioAssay, ICCB-Longwood Screening Facility, Harvard Medical School
